KCNQ1 inh – inhibitors of human KCNQ1 channel, primary screen, cell-based, thallium flux, high-throughput. B-score at 10 µM. Potassium voltage-gated channel subfamily KQT member 1 (Homo sapiens), P51787. CHO-K1 KCNQ1, FluxOR thallium flux fluorescence; hits give high values. 310,000 compounds, 1.3% hits;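 active = compounds whose thallium flux B-score, printed positive for inhibition, exceeds three library SD while starting fluorescence stays within three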;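 also: channel opened by potassium depolarization with thallium stimulus after 20 min compound exposure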
KCNK3 inh – human KCNK3 channel inhibitors, primary screen, CHO cells, FluxOR thallium flux, B-score. AID 602410, 2012. B-score at 10 µM. 340,000 compounds, 0.84% hits. FluxOR fluorescence; hits give low values. Potassium channel subfamily K member 3 (Homo sapiens), O14649;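 active = B-score under library mean minus 4 SD, starting fluorescence ratio at most library mean plus 5 SD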;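 also: more negative B-score means stronger inhibition of thallium flux through KCNK3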
Target sequence (O14649 whole entry, looked up): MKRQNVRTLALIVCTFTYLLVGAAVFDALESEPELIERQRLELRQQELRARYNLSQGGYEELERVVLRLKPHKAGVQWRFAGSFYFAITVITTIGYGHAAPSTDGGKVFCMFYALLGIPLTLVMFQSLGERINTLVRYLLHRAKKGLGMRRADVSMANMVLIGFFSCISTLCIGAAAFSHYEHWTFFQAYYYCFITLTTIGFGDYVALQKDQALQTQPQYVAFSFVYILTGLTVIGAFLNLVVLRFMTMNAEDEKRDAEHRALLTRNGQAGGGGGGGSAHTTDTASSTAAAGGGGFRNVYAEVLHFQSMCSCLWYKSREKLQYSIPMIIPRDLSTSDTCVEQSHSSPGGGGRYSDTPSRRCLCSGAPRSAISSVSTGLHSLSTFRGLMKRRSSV
KCNK9 inh – KCNK9 potassium channel inhibitors, primary screen, HEK293 cells, thallium flux; Potassium channel subfamily K member 9 (Homo sapiens), Q9NPC2; FluxOR thallium flux fluorescence; hits give low values; B-score at 10 µM; 310,000 compounds, 1.2% hits; AID 488922, 2010;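 active = ratio B-score over 3 SD below the library mean, with starting fluorescence within 5 SD of its mean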;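 also: negative B-score means less thallium flux so channel inhibition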
hERG rescue – hERG rescue from dofetilide block, primary screen, cell-based, CHO-hERG, FluxOR thallium flux, dofetilide IC70 | dofetilide IC70 present | activation (rescue from dofetilide block), less the hit threshold, % at 10 µM | 310,000 compounds, 0.51% hits | AID 1511, 2009;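 active = activation above the mean of controls blocked by dofetilide plus 5 SD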;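 also: thallium influx through hERG after potassium depolarization seen as dye fluorescence rise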
KCNQ1 pot – potentiators or activators of KCNQ1 channel, primary screen, cell-based, thallium flux, high-throughput. CHO-K1 KCNQ1, thallium flux FluxOR fluorescence; hits give high values. B-score at 10 µM. 310,000 compounds, 0.35% hits. AID 2648, 2010;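 active = fluorescence ratio B-score, a plate-corrected score, at least three library SD, with initial intensity B-score within 5 SD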
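Medium – assay buffer, equal DMSO in all wells · Material – CHO-K1 cell line with stable KCNQ1 potassium channel expression · Signal – kinetic FluxOR thallium fluorescence, 10-s 1-Hz baseline, 110-s post-stimulus read · Compound – single concentration per compound, DMSO matched to controls · Schedule – 37 °C overnight plating, 90-min dark dye load, 20-min compound pretreatment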
The depositor's hits bear a star; i = inactive; · = no result shown. Compounds with a hit are over-represented: about 3.1% of the library has one in this group of screens.

SMILES	KCNQ1 inh	KCNK3 inh	KCNK9 inh	hERG rescue	KCNQ1 pot
O=[N+]([O-])c1cc(C(F)(F)F)ccc1NCCNC(=S)Nc1ccc(Cl)cc1	6*	i	i	-5	i
O=C1NC(=O)/C(=C/c2ccccc2Oc2ccc(Cl)cc2)S1	11*	i	i	-10	i
N#CCCN(NC(=O)OCc1ccccc1)C(=O)OCc1ccccc1	·	i	·	·	·
COC(=O)c1ccc(N2CCCCC2)c(NS(=O)(=O)c2ccc(C)cc2)c1	i	i	i	-6	i
Cc1cccc(/C=N/n2c(C3CCCCC3)n[nH]c2=S)c1	i	i	i	-4	i
CC(C)(C)c1ccc(C(=O)NC(=S)NNC(=O)COc2ccccc2)cc1	i	i	i	-5	30*
O=C(NCc1ccc2c(c1)OCO2)NC12CC3CC(CC(C3)C1)C2	i	i	i	4.9*	i
O=S(=O)(Nc1nc(-c2ccccc2)cs1)c1cc(Cl)ccc1Cl	6*	i	i	-6	i
COc1nc(-c2ccccc2)cc(C(F)(F)F)n1	i	i	i	4.7*	i
CCOC(=O)C1C(c2ccccc2)C(C(=O)OCC)C1c1ccccc1 (configuration not stated)	i	i	i	5.7*	i
O=C(OCC(=O)N1CCN(c2ccccc2)CC1)c1cnc(Cl)c(Cl)c1	i	·	i	9.4*	i
Cc1cc2ccccn2c1C(=O)c1ccc(Cl)cc1	i	i	i	-7	i
Cc1cc(C)c(S(=O)(=O)c2ccccc2)c(OC(=O)c2c(Cl)cccc2Cl)n1	i	i	-7.2*	-7	i
Cc1ccc2c(c1)N(C(=O)CCC(=O)N1CCN(c3ccccn3)CC1)CC(C)O2 (configuration not stated)	i	i	i	-11	i
CC12CCC(C)(O1)C1C(=O)N(c3nccs3)C(=O)C12 (configuration not stated)	·	i	·	·	·
CCCCCC(=O)Nc1cccc(-c2nc3ncccc3o2)c1	i	i	-7.4*	-18	i
COc1ccc2[nH]c3c(c2c1)CCN1C(=O)C(CC(=O)NCc2ccco2)C[C@H](C(=O)N2CCOCC2)[C@@]31C (some centres not stated)	·	i	·	·	·
CC(C)NC(=S)NC(c1ccccc1)(c1ccccc1)c1ccccc1	10*	i	i	-4	i
COc1ccc(N=C2S/C(=C\c3ccc(Cl)c([N+](=O)[O-])c3)C(=O)N2CCN(C)C)cc1	10*	i	i	-35	i
CN(c1ccc(OCc2nnc(-c3ccccc3)o2)cc1)S(=O)(=O)c1ccccc1	i	i	i	-7	i
COC(=O)c1c(NC(=O)CSc2nnnn2-c2ccc3c(c2)OCO3)sc(C)c1C	i	i	-6.9*	3	i
CC1CCC2(CC1)NC(=O)c1ccccc1O2 (configuration not stated)	i	i	i	-13	i
Nc1c(-c2ccccc2)cnn1-c1cccc(Cl)c1	i	i	-7*	-12	i
Cc1cccc(N2CC(C(=O)NC3CCCCCC3)CC2=O)c1C (configuration not stated)	·	i	·	·	·
O=C1CCN(CC2CCCCC2)C=C1C(=O)c1ccccc1	·	i	·	·	·
SMILES	KCNQ1 inh	KCNK3 inh	KCNK9 inh	hERG rescue	KCNQ1 pot
O=C(Nc1ccc(F)cc1)c1nc2c(nnn2Cc2cccc3ccccc23)c(=O)[nH]1	i	i	i	-5	i
CC(=O)Nc1ccc(NC(=O)CN(c2ccc([N+](=O)[O-])cc2)S(=O)(=O)c2ccccc2)cc1	i	i	i	-8	i
FC(F)(F)c1cccc(NC(=S)Nc2cccc(NC(=S)Nc3cccc(C(F)(F)F)c3)n2)c1	8*	i	i	-14	i
COc1ccc(C2C(C(=O)c3cccs3)=C(O)C(=O)N2c2nnc(C)s2)cc1OC (configuration not stated)	11*	i	i	-10	i
Cc1c(N2C(=O)/C(=C/c3cccc4ccccc34)SC2=S)c(=O)n(-c2ccccc2)n1C	i	i	i	-8	i
c1ccc(-c2cc(N3CCOCC3)nc3ccccc23)cc1	6*	i	i	-5	i
COCCN1Cc2cccc(C(=O)Nc3ccc(-c4nc5ccccc5[nH]4)cc3)c2C1=O	i	i	i	-6	i
CC(NC(=S)NCCc1ccccc1)C(c1cccs1)N1CCN(Cc2ccccc2)CC1 (configuration not stated)	6*	i	i	-12	i
O=C(Nc1nnc(Cc2ccccc2)s1)c1cccnc1	i	i	i	6.3*	i
CCOC(=O)c1ccc(CNC(=O)Cn2nnc(-c3ccc(C)cc3)n2)o1	i	i	i	-11	i
Cn1cnnc1Sc1ccc(C(=O)NCCC(c2ccccc2)c2ccccc2)cc1[N+](=O)[O-]	10*	i	i	-10	i
COc1cc(C(=O)NCC(c2ccc(F)cc2)N2CCOCC2)ccc1OCc1ccccc1Cl (configuration not stated)	10*	i	i	-14	i
Cc1cc(C(=O)N/N=C/C=C/c2ccc([N+](=O)[O-])cc2)n[nH]1	i	i	i	-7	i
COc1ccc(/C=N/NC(=O)c2cc(C(C)(C)C)[nH]n2)cc1COc1ccc(F)cc1F	6*	i	i	-12	i
CC(=O)Oc1ccc2c(c1)O/C(=C\c1ccncc1)C2=O	9*	i	i	-27	i
COC(=O)c1sccc1NC(=O)c1c(Cl)cccc1Cl	i	i	i	4.7*	i
O=C1CC(c2ccccc2F)C2=C(COC2=O)N1 (configuration not stated)	i	i	i	-7	i
CCN(CC)c1ccc2cc(NC(=O)CCC(=O)O)c(=O)oc2c1	14*	i	i	-26	i
O=C(O)C(c1ccccc1)C1CCCCC1O (configuration not stated)	·	i	·	·	·
CCn1nc(C(=O)NCc2ccco2)c(Cl)c1Cl	i	i	i	-6	i
Cc1ccc(NC(=O)C2COc3ccccc3O2)cc1C (configuration not stated)	i	i	i	-5	i
CCCC(=O)Nc1ccc(Cl)c(-c2nc3ncccc3o2)c1	i	i	-8*	-9	i
O=C1/C(=C\c2cc(Br)cc(Br)c2O)SC(=S)N1Cc1ccccc1	i	i	i	-8	i
O=C(OCc1nnc(-c2ccccc2)o1)c1ccccc1	i	i	i	-9	i
Cc1ccc(NC(=O)COC(=O)c2ccc(Cl)cc2)cc1S(=O)(=O)N(C)C	i	i	i	-4	i
CN(N=Nc1cccc([N+](=O)[O-])c1)c1ccccc1	i	i	-6.7*	-3	i
CCOc1ccc(NS(=O)(=O)c2coc(C(N)=O)c2)cc1	i	i	i	-5	i
COc1ccccc1NC(=O)CSc1nc(=O)n2cc(C)ccc2n1	i	i	i	-12	i
CN1/C(=C\C=C(/C#N)C(=O)Nc2ccc(Cl)cc2)C(C)(C)c2ccccc21	i	i	i	-18	i
